Assay results: ChEMBL document CHEMBL1135907, “Novel 5-substituted 2,4-thiazolidinedione and 2,4-oxazolidinedione derivatives as insulin sensitizers with antidiabetic activities” (J Med Chem, 2002)

Columns and labels:
Rattus norvegicus [1] = species: Rattus norvegicus; assay: (§1) Effective dose for 25% reduction in glucose-lowering activity in Wistar fatty rats; type: functional
Summary of the method: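 Wistar fatty rats, 10–15 weeks old, grouped five per group by plasma glucose and triglyceride. Compound suspended in 0.5% methyl cellulose, given orally by stomach tube once daily for 6 d at three concentrations. Animals had CE-2 pellets and water ad libitum. Plasma glucose measured enzymatically on tail-vein blood. ED25 (mg/kg/d) for 25% reduction from control derived by linear regression over the three doses.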

Mus musculus [2] = species: Mus musculus; assay: Effective dose for 25% reduction in plasma lipid-lowering activity in KKAy mice; type: functional
Summary of the method: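 Male/female not stated; KKAy mice, 9–13 weeks old, fed powdered CE-2 chow 3 d, grouped (five per group) by blood glucose. Compounds given as dietary admixture at three levels (0.01, 0.005 or 0.001% in diet) for 4 d. Orbital-vein plasma triglyceride measured enzymatically as % reduction vs control; dose (mg/kg/d) from food intake and body weight; ED25 by linear regression.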

Rattus norvegicus [3] = assay: Plasma concentration of enantiomer at a dose of 1 mg/kg in Jc1SD rats after intravenous administration upon racemisation after 5 min; type: functional, organism-based; design: dose 1 mg/kg
Rattus norvegicus [4] = assay: Plasma concentration at a dose of 1 mg/kg in Jc1SD rats after intravenous administration upon racemisation after 120 min; type: functional, organism-based; design: dose 1 mg/kg
Rattus norvegicus [5] = assay: Plasma concentration at a dose of 1 mg/kg in Jc1SD rats after intravenous administration upon racemisation after 15 min; type: functional, organism-based; design: dose 1 mg/kg
Rattus norvegicus [6] = assay: Plasma concentration of enantiomer at a dose of 1 mg/kg in Jc1SD rats after intravenous administration upon racemisation after 15 min; type: functional, organism-based; design: dose 1 mg/kg
Rattus norvegicus [7] = assay: Plasma concentration at a dose of 1 mg/kg in Jc1SD rats after intravenous administration upon racemisation after 30 min; type: functional, organism-based; design: dose 1 mg/kg
Rattus norvegicus [8] = assay: Plasma concentration of enantiomer at a dose of 1 mg/kg in Jc1SD rats after intravenous administration upon racemisation after 60 min; type: functional, organism-based; design: dose 1 mg/kg
Rattus norvegicus [9] = assay: Plasma concentration of enantiomer at a dose of 1 mg/kg in Jc1SD rats after intravenous administration upon racemisation after 120 min; type: functional, organism-based; design: dose 1 mg/kg
Rattus norvegicus [10] = assay: Plasma concentration at a dose of 1 mg/kg in Jc1SD rats after intravenous administration upon racemisation after 10 min; type: functional, organism-based; design: dose 1 mg/kg
Rattus norvegicus [11] = assay: Plasma concentration at a dose of 1 mg/kg in Jc1SD rats after intravenous administration upon racemisation after 5 min; type: functional, organism-based; design: dose 1 mg/kg
Rattus norvegicus [12] = assay: Plasma concentration of enantiomer at a dose of 1 mg/kg in Jc1SD rats after intravenous administration upon racemisation after 10 min; type: functional, organism-based; design: dose 1 mg/kg
Rattus norvegicus [13] = assay: Plasma concentration of enantiomer at a dose of 1 mg/kg in Jc1SD rats after intravenous administration upon racemisation after 30 min; type: functional, organism-based; design: dose 1 mg/kg
Rattus norvegicus [14] = assay: Plasma concentration at a dose of 1 mg/kg in Jc1SD rats after intravenous administration upon racemisation after 60 min; type: functional, organism-based; design: dose 1 mg/kg
[15] = Plasma lipid-lowering activity at a dosage of 0.005% in the diet in KKA(y) mice.; type: functional, Mus musculus
Summary of the method: (§2)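 KKAy mice (9–13 weeks old), five per group, on powdered CE-2 diet containing compound at 0.001, 0.005 or 0.01% for 4 d. Plasma triglyceride from orbital-vein blood measured enzymatically and reported as maximum percent reduction from control; Dunnett's test; less than 10% reduction flagged.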

Mus musculus [16] = species: Mus musculus; assay: Plasma glucose-lowering activity at a dosage of 0.01% in the diet in KKAy mice; type: functional
Summary of the method: (§3)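 KKAy mice (9–13 weeks old), five per group, grouped by blood glucose after 3 d on powdered CE-2 chow. Dietary admixture at 0.001, 0.005 or 0.01% for 4 d, food and water ad libitum. Orbital-vein plasma glucose measured enzymatically and expressed as maximum percent reduction versus control; Dunnett's test.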

[17] = Plasma glucose-lowering activity at a dosage of 0.005% in the diet in KKA(y) mice.; type: functional, Mus musculus; summary of the method: as §3
[18] = Plasma lipid-lowering activity at a dosage of 0.01% in the diet in KKAy mice; type: functional, Mus musculus; summary of the method: as §2
RXR alpha/PPAR gamma = target: T1, RXR alpha/PPAR gamma (Homo sapiens, UniProt P19793+P37231); assay: Transcriptional activation in COS cells expressing PPAR gamma and RXR alpha
T1 sequence (P37231 whole entry): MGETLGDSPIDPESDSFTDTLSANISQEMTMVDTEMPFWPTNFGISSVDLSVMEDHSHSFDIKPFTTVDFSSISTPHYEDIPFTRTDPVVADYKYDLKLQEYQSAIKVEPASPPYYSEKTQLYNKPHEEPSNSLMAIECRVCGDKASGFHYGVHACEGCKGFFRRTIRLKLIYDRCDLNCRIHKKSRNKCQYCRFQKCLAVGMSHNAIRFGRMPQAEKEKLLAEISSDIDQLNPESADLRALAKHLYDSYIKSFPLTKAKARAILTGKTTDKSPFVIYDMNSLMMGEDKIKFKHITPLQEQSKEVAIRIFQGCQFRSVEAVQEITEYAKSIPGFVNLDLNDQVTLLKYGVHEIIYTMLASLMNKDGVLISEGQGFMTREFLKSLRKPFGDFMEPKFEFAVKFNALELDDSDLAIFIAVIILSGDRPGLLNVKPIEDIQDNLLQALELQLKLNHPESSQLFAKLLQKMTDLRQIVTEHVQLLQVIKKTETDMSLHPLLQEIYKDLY
T1 sequence (P19793 whole entry): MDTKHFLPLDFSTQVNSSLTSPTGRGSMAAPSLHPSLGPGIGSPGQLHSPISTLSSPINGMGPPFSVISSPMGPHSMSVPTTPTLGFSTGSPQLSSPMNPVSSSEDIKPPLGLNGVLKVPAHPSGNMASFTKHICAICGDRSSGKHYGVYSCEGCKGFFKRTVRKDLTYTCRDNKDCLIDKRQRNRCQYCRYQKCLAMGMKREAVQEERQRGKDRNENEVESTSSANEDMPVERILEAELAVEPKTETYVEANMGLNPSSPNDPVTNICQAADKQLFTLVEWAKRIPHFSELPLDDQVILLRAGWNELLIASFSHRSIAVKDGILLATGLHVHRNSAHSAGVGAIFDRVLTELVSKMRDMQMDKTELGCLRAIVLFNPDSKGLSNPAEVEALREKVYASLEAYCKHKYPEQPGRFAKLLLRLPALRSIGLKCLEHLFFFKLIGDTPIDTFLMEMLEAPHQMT

Mus musculus [19] = species: Mus musculus; assay: Effective dose for 25% reduction in plasma glucose-lowering activity in KKAy mice; type: functional
Summary of the method: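 KKAy mice (9–13 weeks old), five per group, allocated by blood glucose after 3 d on powdered CE-2 chow. Compounds given as dietary admix at three levels chosen from first screening, 4 d ad libitum. Orbital-vein plasma glucose assayed enzymatically. Dose in mg/kg/d computed from food intake and body weight; ED25 derived by linear regression.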

Rattus norvegicus [20] = species: Rattus norvegicus; assay: as §1; type: functional; remark: listed apart in the source
Summary of the method: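 Wistar fatty rats (10–15 weeks old), five per group, allocated by plasma glucose and triglyceride. Oral dosing by stomach tube once daily for 6 d at three doses, suspended in 0.5% methyl cellulose; CE-2 pellets and water ad libitum. Tail-vein plasma glucose measured; ED25 taken from the three-dose response by linear regression.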

Mus musculus [21] = species: Mus musculus; assay: Plasma lipid-lowering activity at a dosage of 0.005% in the diet in KKAy mice;LA denotes less than 10% reduction at this dosage; type: functional, organism-based; summary of the method: as §2
Rattus norvegicus [22] = assay: Plasma concentrations of S(-)-64 at a dose of 1 mg/kg in Jc1SD rats after intravenous administration after 15 min; type: functional, organism-based; design: dose 1 mg/kg
Rattus norvegicus [23] = assay: Plasma concentrations of S(-)-64 at a dose of 1 mg/kg in Jc1SD rats after intravenous administration after 30 min; type: functional, organism-based; design: dose 1 mg/kg
Rattus norvegicus [24] = assay: Plasma concentrations of R(+)-64 at a dose of 1 mg/kg in Jc1SD rats after intravenous administration after 120 min; type: functional, organism-based; design: dose 1 mg/kg
Rattus norvegicus [25] = assay: Plasma concentrations of R(+)-64 at a dose of 1 mg/kg in Jc1SD rats after intravenous administration after 5 min; type: functional, organism-based; design: dose 1 mg/kg
Rattus norvegicus [26] = assay: Plasma concentrations of R(+)-64 at a dose of 1 mg/kg in Jc1SD rats after intravenous administration after 60 min; type: functional, organism-based; design: dose 1 mg/kg
Rattus norvegicus [27] = assay: Plasma concentrations of R(+)-64 at a dose of 1 mg/kg in Jc1SD rats after intravenous administration after 10 min; type: functional, organism-based; design: dose 1 mg/kg
Rattus norvegicus [28] = assay: Plasma concentrations of R(+)-64 at a dose of 1 mg/kg in Jc1SD rats after intravenous administration after 15 min; type: functional, organism-based; design: dose 1 mg/kg
Rattus norvegicus [29] = assay: Plasma concentrations of S(-)-64 at a dose of 1 mg/kg in Jc1SD rats after intravenous administration after 60 min; type: functional, organism-based; design: dose 1 mg/kg
Rattus norvegicus [30] = assay: Plasma concentrations of R(+)-64 at a dose of 1 mg/kg in Jc1SD rats after intravenous administration after 30 min; type: functional, organism-based; design: dose 1 mg/kg
Rattus norvegicus [31] = assay: Plasma concentrations of S(-)-64 at a dose of 1 mg/kg in Jc1SD rats after intravenous administration after 10 min; type: functional, organism-based; design: dose 1 mg/kg
Rattus norvegicus [32] = assay: Plasma concentrations of S(-)-64 at a dose of 1 mg/kg in Jc1SD rats after intravenous administration after 5 min; type: functional, organism-based; design: dose 1 mg/kg

CCc1ccc(CCOc2ccc(CC3SC(=O)NC3=O)cc2)nc1.Cl (centres undefined) [PIOGLITAZONE HYDROCHLORIDE]
ED25 (Rattus norvegicus [1]): 0.5 mg/kg/day | ED25 (Mus musculus [2]): 6 mg/kg/day

COc1cc(CCCC2OC(=O)NC2=O)ccc1OCc1nc(-c2ccco2)oc1C (single isomer, unassigned; (-))
Concentration (Rattus norvegicus [3]): 4.78 µg/mL | Concentration (Rattus norvegicus [4]): 0.07 µg/mL | Concentration (Rattus norvegicus [5]): 0.04 µg/mL | Concentration (Rattus norvegicus [6]): 3.97 µg/mL | Concentration (Rattus norvegicus [7]): 0.05 µg/mL | Concentration (Rattus norvegicus [8]): 2.94 µg/mL | Concentration (Rattus norvegicus [9]): 1.61 µg/mL | Concentration (Rattus norvegicus [10]): 0.04 µg/mL | Concentration (Rattus norvegicus [11]): 0.04 µg/mL | Concentration (Rattus norvegicus [12]): 4.3 µg/mL | Concentration (Rattus norvegicus [13]): 3.65 µg/mL | Concentration (Rattus norvegicus [14]): 0.07 µg/mL

Cc1oc(-c2ccccc2)nc1CCOc1ccc(CCCC2SC(=O)NC2=O)cc1 (centres undefined)
Activity [15]: 18 | Activity (Mus musculus [16]): 35 | Activity [17]: 26 | Activity [18]: 42

Cc1sc(-c2ccccc2)nc1COc1ccc(CCCC2OC(=O)NC2=O)cc1 (single isomer, unassigned; (+))
EC50 (RXR alpha/PPAR gamma): 269 nM | ED25 (Mus musculus [19]): 1.44 mg/kg/day | ED25 (Rattus norvegicus [20]): 0.23 mg/kg/day

Cc1oc(-c2ccccc2)nc1COc1ccc(CC2OC(=O)NC2=O)cc1 (centres undefined)
LA (Mus musculus [21]): Less than 10% reduction at this dosage | Activity [17]: 29

COc1cc(CCCC2OC(=O)NC2=O)ccc1OCc1nc(-c2ccco2)oc1C (stereo in doubt; (+)-64)
Concentration (Rattus norvegicus [22]): 0.02 µg/mL | Concentration (Rattus norvegicus [23]): 0.02 µg/mL | Concentration (Rattus norvegicus [24]): 1.46 µg/mL | Concentration (Rattus norvegicus [25]): 6.46 µg/mL | Concentration (Rattus norvegicus [26]): 3.19 µg/mL | Concentration (Rattus norvegicus [27]): 6.06 µg/mL | Concentration (Rattus norvegicus [28]): 5.13 µg/mL | Concentration (Rattus norvegicus [29]): 0.02 µg/mL | Concentration (Rattus norvegicus [30]): 4.78 µg/mL | Concentration (Rattus norvegicus [31]): 0.02 µg/mL | Concentration (Rattus norvegicus [32]): 0.02 µg/mL
